Several values for one entry are separate records, joined by “and”; a condition that tells them apart may be missing. Equal entries are not always repeated.
Key:
[1] = Ratio, I x 100/ref I at a dose of 25 mg/kg in L1210 leukemic mice; type: functional
How it was run: (§1)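 Male B6D2F1 mice, 3 months old, received 10^5 L1210 cells ip on day 0. Dosing was ip on days 1, 5 and 9 in 20% aqueous Tween 80, 0.1–0.2 mL per 20 g, with 8 mice per group. There were 12 vehicle controls and 8 mice given mitomycin 2 mg/kg ip in water. Daily mortality was recorded, with autopsies. Ratio = treated-group MST ×100/reference-group MST; Wilcoxon, p<0.05.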

Mus musculus [2] = assay: MST of mitomycin 2 mg/kg treated group x 100/MST of untreated control group at a dose of 25 mg/kg in L1210 leukemic mice; type: functional
How it was run: (§2)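 Reference group of 8 B6D2F1 mice bearing ip-grafted 10⁵ L1210 cells (day 0), given mitomycin 2 mg/kg in distilled water ip on days 1, 5 and 9. Controls were 12 mice given vehicle only. Mortality was followed daily with autopsy. Ref I = mitomycin-group MST × 100/control MST, run alongside each test experiment.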

Mus musculus [3] = assay: Median survival time of treated group / untreated group, when 25 mg/kg compound is administered intraperitoneally in L1210 leukemic mice; type: functional; details: route intraperitoneal
How it was run: (§3)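 Male 3-month-old B6D2F1 mice, 10⁵ L1210 cells ip on day 0. Compound was given ip on days 1, 5 and 9 in aqueous 20% Tween 80 (0.1–0.2 mL per 20 g), 8 mice per group. Twelve vehicle controls. Daily mortality with autopsy to assign leukemic versus toxic death. I = treated MST × 100/control MST. Wilcoxon test, p < 0.05; active if I > 125 and p < 0.05.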

[4] = Lethal dose in L1210 leukemic mice, by administering compound intraperitoneally; type: toxicity, organism-based; details: mouse, in vivo, ip
How it was run: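 Male B6D2F1 mice (3 months old) received 10⁵ L1210 leukemia cells ip on day 0. One day later they were given compound ip. Mortality was recorded daily for 9 days and the acute LD50 expressed in mg/kg.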

Mus musculus [5] = assay: Median survival time of treated group / untreated group, when 20 mg/kg compound is administered intraperitoneally in L1210 leukemic mice; type: functional; details: route intraperitoneal; how it was run: as §3
[6] = Ratio, I x 100/ref I at a dose of 20 mg/kg in L1210 leukemic mice; type: functional; how it was run: as §1
Mus musculus [7] = assay: MST of mitomycin 2 mg/kg treated group x 100/MST of untreated control group at a dose of 20 mg/kg in L1210 leukemic mice; type: functional; how it was run: as §2
Mus musculus [8] = assay: Median survival time of treated group / untreated group, when 10 mg/kg compound is administered intraperitoneally in L1210 leukemic mice; type: functional; details: route intraperitoneal; how it was run: as §3
Mus musculus [9] = assay: MST of mitomycin 2 mg/kg treated group x 100/MST of untreated control group at a dose of 4 mg/kg in L1210 leukemic mice; type: functional; how it was run: as §2
Mus musculus [10] = assay: Median survival time of treated group / untreated group, when 4 mg/kg compound is administered intraperitoneally in L1210 leukemic mice; type: functional; details: route intraperitoneal; how it was run: as §3
[11] = Ratio, I x 100/ref I at a dose of 10 mg/kg in L1210 leukemic mice; type: functional; how it was run: as §1
[12] = Ratio, I x 100/ref I at a dose of 15 mg/kg in L1210 leukemic mice; type: functional; how it was run: as §1
Mus musculus [13] = assay: MST of mitomycin 2 mg/kg treated group x 100/MST of untreated control group at a dose of 15 mg/kg in L1210 leukemic mice; type: functional; how it was run: as §2
Mus musculus [14] = assay: Median survival time of treated group / untreated group, when 15 mg/kg compound is administered intraperitoneally in L1210 leukemic mice; type: functional; details: route intraperitoneal; how it was run: as §3
[15] = Ratio, I x 100/ref I at a dose of 4 mg/kg in L1210 leukemic mice; type: functional; how it was run: as §1
Mus musculus [16] = assay: MST of mitomycin 2 mg/kg treated group x 100/MST of untreated control group at a dose of 10 mg/kg in L1210 leukemic mice; type: functional; how it was run: as §2
[17] = Ratio, I x 100/ref I at a dose of 50 mg/kg in L1210 leukemic mice; type: functional; how it was run: as §1
[18] = Ratio, I x 100/ref I at a dose of 100 mg/kg in L1210 leukemic mice; type: functional; how it was run: as §1
Mus musculus [19] = assay: MST of mitomycin 2 mg/kg treated group x 100/MST of untreated control group at a dose of 50 mg/kg in L1210 leukemic mice; type: functional; how it was run: as §2
Mus musculus [20] = assay: MST of mitomycin 2 mg/kg treated group x 100/MST of untreated control group at a dose of 30 mg/kg in L1210 leukemic mice; type: functional; how it was run: as §2
Mus musculus [21] = assay: Median survival time of treated group / untreated group, when 30 mg/kg compound is administered intraperitoneally in L1210 leukemic mice; type: functional; details: route intraperitoneal; how it was run: as §3
Mus musculus [22] = assay: MST of mitomycin 2 mg/kg treated group x 100/MST of untreated control group at a dose of 100 mg/kg in L1210 leukemic mice; type: functional; how it was run: as §2
[23] = Ratio, I x 100/ref I at a dose of 30 mg/kg in L1210 leukemic mice; type: functional; how it was run: as §1
Mus musculus [24] = assay: Median survival time of treated group / untreated group, when 50 mg/kg compound administered intraperitoneally in L1210 leukemic mice; type: functional; details: route intraperitoneal; how it was run: as §3

In the case of `CC(C)NC(=O)OCc1c(COC(=O)NC(C)C)c(-c2ccsc2)n2c1CCC2`, the Ratio [1] is reported as 72, the “Ref I oncostatic index” value (Mus musculus [2]) is reported as 162 and the Oncostatic index (Mus musculus [3]) is reported as 117. For the same molecule, the LD50 [4] was 65 mg/kg, the Oncostatic index (Mus musculus [5]) was 100 and the Ratio [6] was 72. For the same molecule, the “Ref I oncostatic index” value (Mus musculus [7]) was 139.

In the case of `CC(C)NC(=O)OCc1c(COC(=O)NC(C)C)c(-c2cccs2)n2c1CCC2`, the Oncostatic index (Mus musculus [8]) is reported as 129, the “Ref I oncostatic index” value (Mus musculus [9]) is reported as 164 and the Oncostatic index (Mus musculus [10]) is reported as 108. It also gave a Ratio [11] of 79, a Ratio [12] of 90 and an LD50 [4] of 35 mg/kg. For the same molecule, the “Ref I oncostatic index” value (Mus musculus [13]) was 139, the Oncostatic index (Mus musculus [14]) was 125 and the Ratio [15] was 66. The “Ref I oncostatic index” value (Mus musculus [16]) was 163.

Molecule `CC(=O)OCc1c(COC(C)=O)c(-c2cccs2)n2c1CCC2` has a Ratio [17] of 92, a Ratio [12] of 83 and a Ratio [18] of 80. The “Ref I oncostatic index” value (Mus musculus [19]) was 136, the LD50 [4] was 80 mg/kg and the “Ref I oncostatic index” value (Mus musculus [20]) was 140. The Oncostatic index (Mus musculus [21]) was 114 and 100, the “Ref I oncostatic index” value (Mus musculus [13]) was 121 and the Oncostatic index (Mus musculus [14]) was 100. For the same molecule, the “Ref I oncostatic index” value (Mus musculus [22]) was 125, the Ratio [23] was 86 and the Oncostatic index (Mus musculus [24]) was 117.
